Test results from ChEMBL document CHEMBL1156149, “Cyclic sulfones as novel P3-caps for hepatitis C virus NS3/4A (HCV NS3/4A) protease inhibitors: synthesis and evaluation of inhibitors with improved potency and pharmacokinetic profiles” (J Med Chem, 2010).

How the values were obtained:
[1] = Inhibition of HCV NS3/4A protease; design: species or system Hepacivirus hominis
Hepatitis C virus = experiment: Antiviral activity against Hepatitis C virus infected in human hepatoma cells assessed as inhibition of viral replication; format: functional, organism-based, Hepacivirus hominis
[2] = AUC (0 to 24 hrs) in monkey at 3 mg/kg, po; format: ADME, organism-based, Macaca mulatta; design: time < 24 hr, dose 3 mg/kg, route oral; settings: rhesus monkey, plasma
[3] = Plasma concentration in monkey at 3 mg/kg, po after 8 hrs; format: ADME, organism-based, Macaca mulatta; design: dose 3 mg/kg, route oral; settings: rhesus monkey
[4] = Ratio of plasma concentration in monkey at 3 mg/kg, po after 8 hrs to EC90 for Hepatitis C virus; format: ADME, organism-based; design: dose 3 mg/kg, route oral; settings: in vivo
[5] = AUC (0 to 6 hrs) in rat at 10 mg/kg, po; format: ADME, organism-based; design: time < 6 hr, dose 10 mg/kg, route oral; settings: plasma
Outline: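 Rats dosed orally at 10 mg/kg in 0.4% methylcellulose in water, in a rapid rat protocol. Blood was withdrawn periodically and pooled, and plasma AUC was calculated over the stated interval.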

[6] = Bioavailability in monkey at 3 mg/kg; format: ADME, organism-based, Macaca mulatta; settings: rhesus monkey, in vivo
[7] = AUC in monkey at 3 mg/kg; format: ADME, organism-based, Macaca mulatta; design: dose 3 mg/kg; settings: rhesus monkey, plasma
Outline: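 Oral dosing of monkeys at 3 mpk, with compound suspended in 0.4% methylcellulose. Exposure was reported as plasma AUC(0-24h) in μM h. Plasma concentration at 8 h was also taken and expressed as a ratio to cellular EC90.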

[8] = AUC in rat at 10 mg/kg; format: ADME, organism-based; design: dose 10 mg/kg; settings: plasma
Outline: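 Rats were given compound orally at 10 mg/kg in 0.4% methylcellulose in water. Blood was sampled periodically and pooled (rapid rat protocol). Plasma exposure was reported as AUC(0-6h) in μM h.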

Row | SMILES | Ki [1] [nM] | EC90 (Hepatitis C virus) [nM] | also measured
1 | CCCC[C@H](NC(=O)[C@@H]1[C@H]2[C@@H](CN1C(=O)[C@@H](NC(=O)NC1([C@H]3CCCCS3(=O)=O)CCCCC1)C(C)(C)C)C2(C)C)C(=O)C(=O)NC1CC1 | 10 | 50 | –
2 | CCC[C@H](NC(=O)[C@@H]1[C@H]2[C@@H](CN1C(=O)[C@@H](NC(=O)NC1([C@H]3CCCCS3(=O)=O)CCCCC1)C(C)(C)C)C2(C)C)C(=O)C(=O)NC1CC1 | 12 | 40 | –
3 | CCC[C@H](NC(=O)[C@@H]1[C@H]2[C@@H](CN1C(=O)[C@@H](NC(=O)NC1([C@H]3CCCCS3(=O)=O)CCCCC1)C1(C)CCCCC1)C2(C)C)C(=O)C(=O)NC1CC1 | 7 | 50 | –
4 | CCCC[C@H](NC(=O)[C@@H]1C2C(CN1C(=O)[C@@H](NC(=O)NC1([C@@H]3CCCS3(=O)=O)CCCCC1)C(C)(C)C)C2(C)C)C(=O)C(=O)NC1CC1 (single isomer, unassigned) | 4 | 30 | –
5 | CCCC[C@H](NC(=O)[C@@H]1C2C(CN1C(=O)[C@@H](NC(=O)NC1([C@@H]3CCS3(=O)=O)CCCCC1)C(C)(C)C)C2(C)C)C(=O)C(=O)NC1CC1 (single isomer, unassigned) | 5 | 120 | –
6 | CCCC[C@H](NC(=O)[C@@H]1C2C(CN1C(=O)[C@@H](NC(=O)NC1([C@@H]3CCCCS3(=O)=O)CCCCC1)C(C)(C)C)C2(C)C)C(=O)C(=O)NC1CC1 (single isomer, unassigned) | 11 | 60 | –
7 | C=CCNC(=O)C(=O)[C@H](CCC)NC(=O)[C@@H]1C2C(CN1C(=O)[C@@H](NC(=O)NC1([C@H]3CCCCS3(=O)=O)CCCCC1)C(C)(C)C)C2(C)C (single isomer, unassigned) | 3 | 30 | –
8 | CCCC[C@H](NC(=O)[C@@H]1C2C(CN1C(=O)[C@@H](NC(=O)NC1([C@H]3CCCS3(=O)=O)CCCCC1)C1(C)CCCCC1)C2(C)C)C(=O)C(=O)NC1CC1 (single isomer, unassigned) | 3 | 20 | AUC(0-t) at 24 h [2]: 9 µM·h; concentration at 8 h [3]: 742 nM; Ratio [4]: 37
9 | CCC[C@H](NC(=O)[C@@H]1C2C(CN1C(=O)[C@@H](NC(=O)NC1([C@H]3CCCS3(=O)=O)CCCCC1)C1(C)CCCCC1)C2(C)C)C(=O)C(=O)NC1CC1 (single isomer, unassigned) | 2 | 20 | AUC(0-t) at 24 h [2]: 20.8 µM·h; concentration at 8 h [3]: 934 nM; Ratio [4]: 47
10 | CCCC[C@H](NC(=O)[C@@H]1C2C(CN1C(=O)[C@@H](NC(=O)NC1([C@H]3CCCS3(=O)=O)CCCCC1)C(C)(C)C)C2(C)C)C(=O)C(=O)NC1CC1 (single isomer, unassigned) | 4 | 20 | AUC(0-t) at 24 h [2]: 0.4 µM·h; concentration at 8 h [3]: 10 nM; AUC(0-t) at 6 h [5]: 0.9 µM·h; Ratio [4]: 0.5

Continued, in another order:

Row | Ki [1] [nM] | EC90 (Hepatitis C virus) [nM] | SMILES | also measured
11 | 4 | 40 | C=CCNC(=O)C(=O)[C@H](CCC1CC1)NC(=O)[C@@H]1[C@H]2[C@@H](CN1C(=O)[C@@H](NC(=O)NC1([C@H]3CCCCS3(=O)=O)CCCCC1)C(C)(C)C)C2(C)C | –
12 | 9 | – | CC1(NC(=O)N[C@H](C(=O)N2C[C@@H]3[C@H]([C@H]2C(=O)NC(CC2CCC2)C(=O)C(N)=O)C3(C)C)C(C)(C)C)CCCCC1 (some centres undefined) | EC90 (Hepatitis C virus; read-out: EC90): 200 nM
13 | 12 | 60 | C=CCNC(=O)C(=O)[C@H](CCCC)NC(=O)[C@@H]1[C@H]2[C@@H](CN1C(=O)[C@@H](NC(=O)NC1([C@H]3CCCCS3(=O)=O)CCCCC1)C(C)(C)C)C2(C)C | –
14 | 4 | 40 | CC(C)(C)[C@H](NC(=O)NC1([C@H]2CCCS2(=O)=O)CCCCC1)C(=O)N1C[C@@H]2[C@H]([C@H]1C(=O)N[C@@H](CCC1CC1)C(=O)C(=O)NC1CC1)C2(C)C | –
15 | 8 | 100 | CCCC[C@H](NC(=O)[C@@H]1[C@H]2[C@@H](CN1C(=O)[C@@H](NC(=O)NC1([C@H]3CCCCS3(=O)=O)CCCCC1)C1(C)CCCCC1)C2(C)C)C(=O)C(=O)NC1CC1 | –
16 | 3 | 40 | CC1([C@H](NC(=O)NC2([C@H]3CCCS3(=O)=O)CCCCC2)C(=O)N2C[C@@H]3[C@H]([C@H]2C(=O)N[C@@H](CCC2CC2)C(=O)C(=O)NC2CC2)C3(C)C)CCCCC1 | AUC(0-t) at 24 h [2]: 3.5 µM·h; concentration at 8 h [3]: 303 nM; Ratio [4]: 8
17 | 6 | 35 | C=CCNC(=O)C(=O)C(CCC)NC(=O)[C@@H]1[C@H]2[C@@H](CN1C(=O)[C@@H](NC(=O)NC1([C@H]3CCCS3(=O)=O)CCCCC1)C(C)(C)C)C2(C)C (mixture of isomers) | –
18 | 10 | 60 | CCCC[C@H](NC(=O)[C@@H]1C2C(CN1C(=O)[C@@H](NC(=O)NC1([C@H]3CCS3(=O)=O)CCCCC1)C(C)(C)C)C2(C)C)C(=O)C(=O)NC1CC1 (single isomer, unassigned) | –
19 | 3 | 30 | C=CCNC(=O)C(=O)[C@H](CCCC)NC(=O)[C@@H]1C2C(CN1C(=O)[C@@H](NC(=O)NC1([C@H]3CCCS3(=O)=O)CCCCC1)C(C)(C)C)C2(C)C (single isomer, unassigned) | AUC(0-t) at 24 h [2]: 2.2 µM·h
20 | 4 | 35 | C=CCNC(=O)C(=O)[C@H](CCC1CC1)NC(=O)[C@@H]1C2C(CN1C(=O)[C@@H](NC(=O)NC1([C@H]3CCCS3(=O)=O)CCCCC1)C(C)(C)C)C2(C)C (single isomer, unassigned) | –
21 | 6 | 40 | CC1(C)C2CN(C(=O)[C@@H](NC(=O)NC3([C@H]4CCCCS4(=O)=O)CCCCC3)C(C)(C)C)[C@H](C(=O)N[C@@H](CCC3CC3)C(=O)C(=O)NC3CC3)C21 (single isomer, unassigned) | –
22 | 4 | 20 | CCC[C@H](NC(=O)[C@@H]1C2C(CN1C(=O)[C@@H](NC(=O)NC1([C@H]3CCCS3(=O)=O)CCCCC1)C(C)(C)C)C2(C)C)C(=O)C(=O)NC1CC1 (single isomer, unassigned) | –
23 | 14 | – | CC(C)(C)NC(=O)N[C@H](C(=O)N1C[C@H]2[C@@H]([C@H]1C(=O)NC(CC1CCC1)C(=O)C(N)=O)C2(C)C)C(C)(C)C (some centres undefined) [BOCEPREVIR] | AUC(0-t) at 24 h [2]: 0.12 µM·h; bioavailability [6]: 4%; AUC [7]: 0.12 µM·h; EC90 (Hepatitis C virus; read-out: EC90): 350 nM; AUC [8]: 1.52 µM·h
